≈ marks a conversion by molar mass, not a printed value. Calls of active or inactive are those of the source. The rule behind the calls is not given here.
Columns and labels:
Escherichia coli [1] = assay: Antimicrobial activity against wild-type Escherichia coli after 18 hrs by broth dilution method; assay type: functional
Procedure, shortened: (§1)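 Strains grown overnight in LB, then subcultured the next day in fresh LB. Compounds serially diluted in LB in 96-well plates with cell suspension. Growth read as optical density. Highest concentration tested […], as printed. Broth dilution run in triplicate. MIC50 taken from the OD readings.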

Candida albicans = assay: Antimicrobial activity against Candida albicans CO11 after 18 hrs by broth dilution method; assay type: functional; conditions: CO11, 18 h; procedure, shortened: as §1
Micrococcus luteus = assay: Antimicrobial activity against Sarcina lutea ATCC 9341 after 18 hrs by broth dilution method; assay type: functional; conditions: ATCC 9341, 18 h; procedure, shortened: as §1
Staphylococcus aureus = assay: Antimicrobial activity against Staphylococcus aureus ATCC 6538 after 18 hrs by broth dilution method; assay type: functional; conditions: ATCC 6538, 18 h; procedure, shortened: as §1
Escherichia coli [2] = assay: Inhibition of aminoacyl tRNA synthetase in wild-type Escherichia coli S30 cell extract asessed as inhibition of [14C]-radiolabeled aminoacid incorporation at 50 uM after 5 mins by liquid scintillation counting analysis
Procedure, shortened: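 Inhibitor incubated with 3 L E. coli wt S30 extract, as printed. Aminoacylation mix: Tris.HCl 30 mM pH 8.0, DTT 1 mM, bulk E. coli tRNA 5 g/l, ATP 3 mM, KCl 30 mM, MgCl2 8 mM, 14C-labelled amino acid 40 M (200 mCi/mmol), units as printed. Samples spotted on papers, washed with cold 10% TCA then acetone, dried. Radioactivity read by scintillation counting.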

Row | SMILES | MIC50 (Escherichia coli [1]) [µM] | MIC50 (Candida albicans) [µM] | MIC50 (Micrococcus luteus) [µM] | MIC50 (Staphylococcus aureus) [µM] | inhibition (Escherichia coli [2])
1 | Nc1ncnc2c1ncn2[C@@H]1O[C@H](CS(=O)(=O)NC(=O)[C@@H](N)Cc2ccc(O)cc2)[C@@H](O)[C@H]1O | > 100 | > 100 | > 100 | > 100 | 
2 | CC[C@H](C)[C@H](N)C(=O)NS(=O)(=O)C[C@H]1O[C@@H](n2cnc3c(N)ncnc32)[C@H](O)[C@@H]1O | > 100 | > 100 | > 100 | > 100 | 
3 | Nc1ncnc2c1ncn2[C@@H]1O[C@H](CS(=O)(=O)NC(=O)[C@@H](N)CO)[C@@H](O)[C@H]1O | > 100 | > 100 | > 100 | > 100 | 

The next lines start with the values.

Row | MIC50 (Escherichia coli [1]) [µM] | MIC50 (Candida albicans) [µM] | MIC50 (Micrococcus luteus) [µM] | MIC50 (Staphylococcus aureus) [µM] | inhibition (Escherichia coli [2]) | SMILES
4 | > 100 | > 100 | > 100 | > 100 |  | CC(C)C[C@H](N)C(=O)NS(=O)(=O)C[C@H]1O[C@@H](n2cnc3c(N)ncnc32)[C@H](O)[C@@H]1O
5 | > 100 | > 100 | > 100 | > 100 |  | NCC(=O)NS(=O)(=O)C[C@H]1O[C@@H](n2cnc3c(N)ncnc32)[C@H](O)[C@@H]1O
6 | 50 (≈ 22.3 µg/mL) | > 100 | > 100 | > 100 | Active | Nc1ncnc2c1ncn2[C@@H]1O[C@H](CS(=O)(=O)NC(=O)[C@@H](N)CC(=O)O)[C@@H](O)[C@H]1O

From ChEMBL document CHEMBL3407473, “5'-(N-aminoacyl)-sulfonamido-5'-deoxyadenosine: attempts for a stable alternative for aminoacyl-sulfamoyl adenosines as aaRS inhibitors” (2015)
